The values that follow come from ChEMBL document CHEMBL3217467, “A structure-activity relationship study on multi-heterocyclic molecules: two linked thiazoles are required for cytotoxic activity” (Medchemcomm, 2013).

The structures appear in SMILES notation. Active and inactive are the calls of the source. The calls are words filed in the database; no cut-off is given here.

For assay [1], the system named is HCT-116. As to the kind of experiment: Cytotoxicity against human HCT116 cells assessed as growth inhibition after 72 hrs by CCK8 assay. Type of assay: functional, cell-based. The conditions noted are these: HCT-116, 72 h. The method in brief: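 HCT-116 cells seeded at 3000/well in DMEM with 10% FBS and left 24 h to adhere at 37°C in CO2. They were then exposed for 72 h to 1, 2, 5, 10, 20, 30 and 40 μM, with 1% DMSO and media-only controls. Readout was CCK-8 reduction, 1 h, absorbance at 450 nm. IC50 was taken from log concentration versus % survival curves; three experiments, quadruplicate points.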
Background: Tetrazolium dyes change colour on reduction, which living cells bring about.

Assay [2] deals with HCT-116. Put plainly: Cytotoxicity against human HCT116 cells assessed as growth inhibition at 40 uM after 72 hrs by CCK8 assay. It is filed as functional. The conditions noted are these: HCT-116, 72 h, read-out: GI. The method in brief: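 HCT-116 cells seeded at 3000/well in DMEM with 10% FBS and allowed 24 h at 37°C in CO2. They were then treated 72 h at a single 40 uM concentration, with media-only and 1% DMSO controls. Fresh serum-free medium plus CCK-8 was added for 1 h at 37°C, and absorbance read at 450 nm as % cell survival.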

Assay [3] deals with HCT-116. Put plainly: Induction of apoptosis in human HCT116 cells assessed as chromatin condensation at 10 uM after 24 hrs by Hoechst 33342 staining based microscopic analysis. Type of assay: functional, cell-based. Summed up: (§1)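 HCT 116 cells were plated at 20,000 per dish 24 h before treatment, then given 10 μM compound or 1% (v/v) DMSO control for 24 h. They were fixed in 1.5% glutaraldehyde in PBS for 1 h, washed with PBS, stained with 5 μg/ml Hoechst 33342 and imaged by confocal microscopy.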

Assay [4] concerns HCT-116. Put plainly: Induction of apoptosis in human HCT116 cells assessed as cell shrinkage and nuclear condensation at 10 uM after 24 hrs by Hoechst 33342 staining based microscopic analysis. Type of assay: functional. The method in brief: as §1
Assay [5] concerns HCT-116. Put plainly: Induction of apoptosis in human HCT116 cells assessed as plasma membrane budding at 10 uM after 24 hrs by Hoechst 33342 staining based microscopic analysis. It is filed as functional, cell-based. The method in brief:
as §1

Assay [6] has as its system HCT-116. Put plainly: Induction of apoptosis in human HCT116 cells assessed as intact plasma membranes at 10 uM after 24 hrs by Hoechst 33342 staining based microscopic analysis. It is filed as functional, cell-based. Summed up:
as §1

Assay [7] concerns HCT-116. As to the kind of experiment: Induction of apoptosis in human HCT116 cells assessed as nuclear condensation at 10 uM after 24 hrs by Hoechst 33342 staining based microscopic analysis. It is filed as functional. The method in brief: as §1

By IC50 is commonly meant the midpoint of a concentration-inhibition curve. On to `COC(=O)c1nc(-c2csc(-c3csc(-c4coc(-c5coc([C@@H](NC(=O)OC(C)(C)C)[C@@H](C)OC(C)(C)C)n5)n4)n3)n2)oc1-c1ccccc1`, for which, in assay [1], the IC50 came to 18.2 µM. Moreover, in assay [2], the inhibition of growth at 40 µM is greater than 50%.
Take `CCOC(=O)c1csc(-c2csc([C@@H](NC(=O)OC(C)(C)C)[C@@H](C)OC(C)(C)C)n2)n1`: the half-maximal inhibitory concentration (IC50) in assay [1] is 19.4 µM. For the same compound, the inhibition of growth at 40 µM in assay [2] is greater than 50%.
Consider `COC(=O)c1coc(-c2coc([C@@H](NC(=O)OC(C)(C)C)[C@@H](C)OC(C)(C)C)n2)n1`, for which the half-maximal inhibitory concentration (IC50) in assay [1] is greater than 100 µM.
As to `CCOC(=O)c1csc(-c2csc(-c3csc([C@@H](NC(=O)OC(C)(C)C)[C@@H](C)OC(C)(C)C)n3)n2)n1`, the result in assay [3] and in assay [6] was Active. In assay [1], the IC50 amounted to 26.5 µM. Moreover, the inhibition of growth at 40 µM in assay [2] is greater than 50%. Further, in assay [4], the Activity was 30%. For the same compound, the outcome in assay [5] was inactive.
Take `COC(=O)c1nc(-c2csc(-c3csc(-c4csc(-c5csc([C@@H](NC(=O)OC(C)(C)C)[C@@H](C)OC(C)(C)C)n5)n4)n3)n2)oc1-c1ccccc1`: in assay [1], the IC50 came to 18.7 µM. Further, the inhibition of growth at 40 µM in assay [2] is greater than 50%.
Turning to `CCOC(=O)c1csc(-c2coc(-c3coc([C@@H](NC(=O)OC(C)(C)C)[C@@H](C)OC(C)(C)C)n3)n2)n1`, the result in assay [3] and in assay [6] was Active. The Activity in assay [7] is 12%. The outcome in assay [5] was inactive.
